Results taken from ChEMBL document CHEMBL4428090, “Modeling, Synthesis, and Biological Evaluation of Potential Retinoid X Receptor (RXR)-Selective Agonists: Analogues of 4-[1-(3,5,5,8,8-Pentamethyl-5,6,7,8-tetrahydro-2-naphthyl)ethynyl]benzoic Acid (Bexarotene) and 6-(Ethyl(5,5,8,8-tetrahydronaphthalen-2-yl)amino)nicotinic Acid (NEt-TMN)” (J Med Chem, 2016).
The source made the active and inactive calls. No cut-off for these calls is given here.

How the values were obtained:
Retinoid X receptor = biological target: T1, Retinoid X receptor (Homo sapiens, UniProt P28702+P48443+P19793); assay: Agonist activity at human RXR binding domain and activation domain expressed in human HCT116 cells assessed as rexinoid activity incubated for 24 hrs by luciferase reporter gene based mammalian two-hybrid assay; format: cell-based
T1 sequence (P28702 whole entry): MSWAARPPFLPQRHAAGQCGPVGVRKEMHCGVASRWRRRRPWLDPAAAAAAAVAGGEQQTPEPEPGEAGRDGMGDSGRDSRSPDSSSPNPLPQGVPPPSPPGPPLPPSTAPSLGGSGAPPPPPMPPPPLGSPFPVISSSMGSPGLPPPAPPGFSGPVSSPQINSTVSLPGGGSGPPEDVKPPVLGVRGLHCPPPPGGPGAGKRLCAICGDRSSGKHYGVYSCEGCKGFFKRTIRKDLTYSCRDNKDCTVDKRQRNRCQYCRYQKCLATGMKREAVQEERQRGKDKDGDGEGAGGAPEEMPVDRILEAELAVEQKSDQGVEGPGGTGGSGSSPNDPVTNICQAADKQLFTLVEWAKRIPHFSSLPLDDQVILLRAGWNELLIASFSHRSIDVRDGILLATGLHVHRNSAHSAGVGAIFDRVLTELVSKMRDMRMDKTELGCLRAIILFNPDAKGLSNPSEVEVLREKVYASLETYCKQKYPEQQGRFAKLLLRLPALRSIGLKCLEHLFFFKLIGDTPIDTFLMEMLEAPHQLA
T1 sequence (P48443 whole entry): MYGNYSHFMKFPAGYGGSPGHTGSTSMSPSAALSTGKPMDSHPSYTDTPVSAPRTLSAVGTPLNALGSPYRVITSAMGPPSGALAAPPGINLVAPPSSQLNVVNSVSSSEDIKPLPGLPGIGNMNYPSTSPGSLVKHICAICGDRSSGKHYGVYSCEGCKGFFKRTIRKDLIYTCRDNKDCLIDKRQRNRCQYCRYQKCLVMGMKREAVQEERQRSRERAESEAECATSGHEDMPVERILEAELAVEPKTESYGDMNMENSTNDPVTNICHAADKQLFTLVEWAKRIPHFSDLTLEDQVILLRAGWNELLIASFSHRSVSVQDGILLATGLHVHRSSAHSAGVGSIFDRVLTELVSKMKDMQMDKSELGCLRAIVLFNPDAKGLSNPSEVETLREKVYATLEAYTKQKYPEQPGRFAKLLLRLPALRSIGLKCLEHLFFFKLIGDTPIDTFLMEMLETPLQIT
T1 sequence (P19793 whole entry): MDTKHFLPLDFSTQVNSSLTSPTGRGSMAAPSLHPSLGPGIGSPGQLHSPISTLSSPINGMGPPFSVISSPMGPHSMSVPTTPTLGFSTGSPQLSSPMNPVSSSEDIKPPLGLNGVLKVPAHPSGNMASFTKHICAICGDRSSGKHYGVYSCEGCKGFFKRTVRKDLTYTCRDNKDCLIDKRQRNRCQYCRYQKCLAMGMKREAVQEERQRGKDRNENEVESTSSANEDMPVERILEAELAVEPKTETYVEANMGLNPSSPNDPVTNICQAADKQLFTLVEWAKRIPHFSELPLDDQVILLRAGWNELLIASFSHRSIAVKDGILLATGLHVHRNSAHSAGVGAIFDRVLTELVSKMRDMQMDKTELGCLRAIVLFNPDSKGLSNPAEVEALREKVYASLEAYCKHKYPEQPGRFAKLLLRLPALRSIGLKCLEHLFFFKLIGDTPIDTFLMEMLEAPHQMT

[1] = biological target: T2, Retinoid X receptor (Homo sapiens) (UniProt P28702+P48443+P19793); assay: Agonist activity at human RXR binding domain and activation domain expressed in human HCT116 cells assessed as rexinoid activity at 100 nM incubated for 24 hrs by luciferase reporter gene based mammalian two-hybrid assay relative to bexarotene; format: cell-based
Method in brief: (§1)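 HCT-116 cells plated overnight (80,000/well, DMEM with 10% FBS), co-transfected for 24 h with human RXR binding-domain (bait) and activation-domain (prey) vectors, pFR-Luc Gal4 reporter and renilla control. Treated 24 h at 25, 100 or 1000 nM final; vehicle ethanol or DMSO 0.1%. Dual-luciferase read-out. Three independent assays in triplicate; bexarotene set to 100%.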

[2] = biological target: T3, Retinoic acid receptor RXR-alpha (Homo sapiens) (UniProt P19793); assay: Agonist activity at human RXRalpha expressed in human HCT116 cells assessed as increase in RXRE-mediated transcription at 100 nM incubated for 24 hrs by RXRE luciferase reporter gene assay relative to bexarotene; format: cell-based
T3 sequence (whole entry): T1 sequence (P19793 whole entry)
Method in brief: (§2)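 HCT-116 cells (80,000/well) co-transfected for 24 h with 250 ng RXRE-luciferase reporter (DR1 element from the rat cellular retinol binding protein II gene), 25 ng pSG5-human RXRα and 20 ng renilla. Dosed 24 h at 25, 100 or 1000 nM final; ethanol or DMSO vehicle 0.1%. Dual-luciferase read-out. Three independent assays in triplicate; bexarotene = 100%.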

[3] = biological target: T3, Retinoic acid receptor RXR-alpha (Homo sapiens); assay: Agonist activity at human RXRalpha expressed in human HCT116 cells assessed as increase in RXRE-mediated transcription at 1000 nM incubated for 24 hrs by RXRE luciferase reporter gene assay relative to bexarotene; format: cell-based; method in brief: as §2
[4] = biological target: T4, Retinoic acid receptor RXR-alpha/oxysterols receptor LXR-alpha (Homo sapiens, UniProt P19793+Q13133); assay: Agonist activity at human RXRalpha/LXRalpha expressed in human HCT116 cells assessed as reduction in SREBP-mediated transcription activity at 100 nM incubated for 24 hrs by luciferase reporter gene assay relative to bexarotene; format: cell-based; parameters: scale not given: the % may be the effect or the level left; conditions: 0.1 µM
T4 sequence (P19793 whole entry): T1 sequence (P19793 whole entry)
T4 sequence (Q13133 whole entry): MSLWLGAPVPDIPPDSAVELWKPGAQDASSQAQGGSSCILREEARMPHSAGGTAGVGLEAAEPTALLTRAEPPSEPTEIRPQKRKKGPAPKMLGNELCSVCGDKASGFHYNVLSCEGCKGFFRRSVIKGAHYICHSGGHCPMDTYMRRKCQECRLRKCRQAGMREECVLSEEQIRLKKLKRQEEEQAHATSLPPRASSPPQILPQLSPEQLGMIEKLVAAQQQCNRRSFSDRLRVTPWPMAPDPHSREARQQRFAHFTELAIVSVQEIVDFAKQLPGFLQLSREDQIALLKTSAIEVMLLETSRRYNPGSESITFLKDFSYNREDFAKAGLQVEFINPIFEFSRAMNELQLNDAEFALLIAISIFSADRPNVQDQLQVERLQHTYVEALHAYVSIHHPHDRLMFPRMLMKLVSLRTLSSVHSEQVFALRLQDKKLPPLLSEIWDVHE
Method in brief: (§3)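 HCT116 cells co-transfected for 24 h with 100 ng pBP1c(6500)-Luc (about 6500 bp murine SREBP-1c promoter), 10 ng human LXRα and 20 ng renilla. Treated 24 h with compound at 100 nM, alone or with 100 nM TO901317. Luciferase output. Three independent assays in triplicate; bexarotene = 100%.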

[5] = biological target: T4, Retinoic acid receptor RXR-alpha/oxysterols receptor LXR-alpha; assay: Agonist activity at human RXRalpha/LXRalpha expressed in human HCT116 cells assessed as reduction in SREBP-mediated transcription activity at 100 nM incubated for 24 hrs by luciferase reporter gene assay in presence of 100 nM LXR agonist TO901317 relative to bexarotene; format: cell-based; parameters: scale not given: the % may be the effect or the level left; conditions: 0.1 µM; method in brief: as §3
HuT78 = assay: Growth inhibition of human HUT78 cells at 200 nM incubated for 72 hrs by MTS assay relative to bexarotene; format: functional; conditions: HuT78, 72 h, read-out: GI
Method in brief: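 Hut78 cells in RPMI with 10% FBS at 37°C, 5% CO2. Plated 7,500 cells/well and immediately dosed at 200 nM for 72 h. MTS read at A490; percent inhibition with media control set to 0.0, compared with bexarotene set to 100%. Mean of three independent experiments.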

[6] = Mutagenicity in Saccharomyces cerevisiae D7 assessed as induction of mutagenesis by measuring forward and reverse mutations up to 0.1 mg/mL; format: toxicity
[7] = biological target: T2, Retinoid X receptor (Homo sapiens); assay: Agonist activity at human RXR binding domain and activation domain expressed in human HCT116 cells assessed as rexinoid activity at 25 nM incubated for 24 hrs by luciferase reporter gene based mammalian two-hybrid assay relative to bexarotene; format: cell-based; method in brief: as §1
[8] = biological target: T2, Retinoid X receptor (Homo sapiens); assay: Agonist activity at human RXR binding domain and activation domain expressed in human HCT116 cells assessed as rexinoid activity at 1000 nM incubated for 24 hrs by luciferase reporter gene based mammalian two-hybrid assay relative to bexarotene; format: cell-based; method in brief: as §1
[9] = biological target: T3, Retinoic acid receptor RXR-alpha (Homo sapiens); assay: Agonist activity at human RXRalpha expressed in human HCT116 cells assessed as increase in RXRE-mediated transcription at 25 nM incubated for 24 hrs by RXRE luciferase reporter gene assay relative to bexarotene; format: cell-based; method in brief: as §2
[10] = Lipid risk index, ratio of agonist activity at human RXRalpha/LXRalpha expressed in human HCT116 cells assessed as reduction in SREBP-mediated transcription activity to agonist activity at human RXRalpha expressed in human HCT116 cells assessed as increase in RXRE-mediated transcription
Method in brief: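 Lipid risk index: SREBP-promoter luciferase activity (HCT116, LXRα-transfected, 100 nM compound with or without 100 nM TO901317, 24 h) divided by RXRE activity at 100 nM. The SREBP:RXRE ratio for bexarotene is set to 1.0.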

[11] = biological target: T2, Retinoid X receptor (Homo sapiens); assay: Antagonist activity against human RXR binding domain and activation domain expressed in human HCT116 cells assessed as reduction in bexarotene-induced rexinoid activity incubated for 24 hrs by luciferase reporter gene based mammalian two-hybrid assay; format: cell-based
[12] = biological target: T3, Retinoic acid receptor RXR-alpha (Homo sapiens); assay: Agonist activity at human RXRalpha expressed in human HCT116 cells assessed as increase in RXRE-mediated transcription incubated for 24 hrs by RXRE luciferase reporter gene assay; format: cell-based
Homo sapiens = species: Homo sapiens; assay: Selectivity index, ratio of agonist activity at human RARalpha expressed in HEK293 cells assessed as increase in RARE-mediated transcription relative to bexarotene to agonist activity at human RXRalpha expressed in human HCT116 cells assessed as increase in RXRE-mediated transcription relative to bexarotene; format: cell-based
Method in brief: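 HEK293 cells (60,000/well) transfected for 24 h with 250 ng pTK-DR5(X2)-Luc, 25 ng human RARα and 20 ng renilla. Treated 24 h at 100 nM; activity expressed as a percentage of all-trans-retinoic acid. This RARE activity is divided by 100 nM RXRE activity, with the bexarotene ratio set to 1.0.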

SMILES	EC50 (Retinoid X receptor) [nM]	Activity [1]	Activity [2] [%]	Activity [3]	Activity [4]	Activity [5]	fold change (FC) [7]	Activity [8] [%]	Activity [9] [%]	Activity [7] [%]	Activity [11]	Activity [12]	fold change (FC) ([1]; in the assay text read “relative to activity at 25 nM” for “relative to bexarotene”)	inhibition of growth at 0.2 µM (HuT78) [%]	Activity [6]	Ratio [10]	Ratio (Homo sapiens)
C=C(c1ccc(S(=O)(=O)O)cc1)c1cc2c(cc1C)C(C)(C)CCC2(C)C	18200	inactive			Not Active			17		0.8	Dose-dependent effect	inactive			Non-Toxic		
CCN(c1ccc(C(=O)O)c(F)c1)c1ccc2c(c1)C(C)(C)CCC2(C)C	125.6	Active	16 to 32	Active	54 to 79%	Active			27 to 66					35 to 51	Non-Toxic	0.48 - 0.65	0.35 to 0.37
CCN(c1cnc(C(=O)O)cn1)c1cc2c(cc1C)C(C)(C)CCC2(C)C	295.5			Active	54 to 79%	29%				3.4		inactive	5 to 16	35 to 51	Non-Toxic		> 0.5

Continued, in another order:

EC50 (Retinoid X receptor) [nM]	Activity [1]	Activity [2] [%]	Activity [3]	Activity [4]	Activity [5]	fold change (FC) [7]	Activity [8] [%]	Activity [9] [%]	Activity [7] [%]	Activity [11]	Activity [12]	fold change (FC) ([1]; in the assay text read “relative to activity at 25 nM” for “relative to bexarotene”)	SMILES	inhibition of growth at 0.2 µM (HuT78) [%]	Activity [6]	Ratio [10]	Ratio (Homo sapiens)
143.4	Active	16 to 32	Active	54 to 79%	Active								CCN(c1ccc(C(=O)O)cc1)c1ccc2c(c1)C(C)(C)CCC2(C)C	55 to 80	Non-Toxic		
40.9	135 to 146%	68 to 89	20 to 43%	Active	13 to 17%	2	35 to 58	27 to 66					CCN(c1ccc2c(c1)C(C)(C)CCC2(C)C)c1ncc(C(=O)O)cn1	> 85	Non-Toxic	0.49 - 0.51	
